Assay results: ChEMBL document CHEMBL4145691, “Metalloporphyrin-Catalyzed Oxidation of Sunitinib and Pazopanib, Two Anticancer Tyrosine Kinase Inhibitors: Evidence for New Potentially Toxic Metabolites” (J Med Chem, 2018); call rule not given here

Legend:
[1] = Drug level using pazopanib assessed as compound formation in presence of MMPP and Mn(III)TDCPP/Cl by NMR and mass spectrometry; assay type: physicochemical
Procedure, shortened: (§1)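 Biomimetic oxidation catalysed by Mn(III)-porphyrin with water-soluble oxygen donor (KHSO5 or MMPP), run in biphasic water/organic medium with a quaternary ammonium salt as phase-transfer catalyst. Products identified by NMR and mass spectrometry.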

[2] = Retention time of the compound in presence of MMPP and Mn(III)TDCPP/Cl by UHPLC-MS analysis; assay type: physicochemical
Procedure, shortened: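 Pazopanib oxidation mixture run by UHPLC-MS at 0.4 mL/min and 30 °C. Eluents: 5 mM ammonium formate pH 3.2, and 0.1% formic acid in acetonitrile. ESI+, full scan m/z 200–520 plus MRM.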

[3] = Drug level using sunitinib assessed as compound formation in presence of KHSO5 and Mn(III)TDCPP/Cl by NMR and mass spectrometry; assay type: physicochemical; procedure, shortened: as §1
[4] = Retention time of the compound in presence of KHSO5 and Mn(III)TDCPP/Cl by UHPLC-MS analysis; assay type: physicochemical
Procedure, shortened: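 Sunitinib oxidation mixture run by UHPLC-MS at 0.4 mL/min and 30 °C. Eluents: 5 mM ammonium formate pH 3.2, and 0.1% formic acid in acetonitrile. Gradient 5→35% B by 3.5 min, held to 5.5 min, then 95% by 6.5 min. ESI+, full scan m/z 200–500 plus MRM.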

[5] = Retention time of the compound in human liver microsomes by UHPLC-MS analysis; assay type: ADME, microsome
Procedure, shortened: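 Human liver microsomes (final 0.5 mg/mL protein) with NADPH regenerating system in 0.1 M phosphate pH 7.4, pre-incubated 5 min at 37 °C. Stopped with acetonitrile, centrifuged, filtered, supernatant analysed by UHPLC-MS (ESI+, full scan/MRM). No-NADPH negative control.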

| Compound | Product formation [1] | Retention_time [2] | Product formation [3] | Retention_time [5] | further results |
| --- | --- | --- | --- | --- | --- |
| Cc1ccc(Nc2ncc(Cl)c(N(C)c3ccc4c(CO)n(C)nc4c3)n2)cc1S(N)(=O)=O | Active | 3.32 min | – | – | – |
| CCN(CC)CCNC(=O)c1c(COC)[nH]c(/C=C2\C(=O)Nc3ccc(F)cc32)c1C | – | – | Active | – | Retention time [4]: 4.56 min |
| CCN(CC)CCNC(=O)c1c(CO)[nH]c(/C=C2\C(=O)Nc3ccc(F)cc32)c1C | – | – | Active | 4.36 min | Retention_time [4]: 4.36 min |
| CO/N=C/c1c2ccc(N(C)c3ccnc(Nc4ccc(C)c(S(N)(=O)=O)c4)n3)cc2nn1C | Active | – | – | – | Retention time [2]: 2.96 to 3.11 min |
| Cc1ccc(Nc2nccc(N(C)c3ccc4c(CO)n(C)nc4c3)n2)cc1S(N)(=O)=O | Active | 2.56 min | – | – | – |
| CCN(CC)CCNC(=O)c1c(C=O)[nH]c(/C=C2\C(=O)Nc3ccc(F)cc32)c1C | – | – | Active | 4.36 min | Retention_time [4]: 4.36 min |
| CC(=O)OCc1c2ccc(N(C)c3ccnc(Nc4ccc(C)c(S(N)(=O)=O)c4)n3)cc2nn1C | Active | – | – | – | – |
| CC[N+]([O-])(CC)CCNC(=O)c1c(C)[nH]c(/C=C2\C(=O)Nc3ccc(F)cc32)c1C | – | – | Active | – | – |
| Cc1ccc(Nc2ncc(Cl)c(N(C)c3ccc4c(C)n(C)nc4c3)n2)cc1S(N)(=O)=O | Active | 3.55 min | – | 3.54 min | – |
| Cc1ccc(Nc2nccc(N(C)c3ccc4c(C=O)n(C)nc4c3)n2)cc1S(N)(=O)=O | Active | 2.82 min | – | 2.84 min | – |
| CCN(CC)CCNC(=O)c1c(/C=N/OC)[nH]c(/C=C2\C(=O)Nc3ccc(F)cc32)c1C | – | – | – | 4.74 min | Retention_time [4]: 4.77 min |
| Cc1ccc(Nc2ncc(Cl)c(N(C)c3ccc4c(C=O)n(C)nc4c3)n2)cc1S(N)(=O)=O | Active | 3.63 min | – | – | – |
